Results as given in ChEMBL document CHEMBL4152188, “Design, synthesis and biological evaluation of C(4) substituted monobactams as antibacterial agents against multidrug-resistant Gram-negative bacteria” (Eur J Med Chem, 2018).
≈ marks a conversion by molar mass, not a printed value.

Assays:
Assay type in all cases: functional
[1] = system: Escherichia coli; assay: Antibacterial activity against extended-spectrum beta-lactamase producing Escherichia coli isolate 212648 after 18 hrs by CLSI broth microdilution method; details: isolate 212648, 18 h
[2] = system: Escherichia coli; assay: Selectivity index, ratio of MIC for against extended-spectrum beta-lactamase producing Escherichia coli isolate 208687 to MIC for extended-spectrum beta-lactamase producing Escherichia coli isolate 208687 in presence of BPL
[3] = system: Escherichia coli; assay: Antibacterial activity against Escherichia coli isolate 210737 after 18 hrs by CLSI broth microdilution method; details: isolate 210737, 18 h
[4] = system: Escherichia coli; assay: Antibacterial activity against extended-spectrum beta-lactamase producing Escherichia coli isolate 208687 after 18 hrs by CLSI broth microdilution method; details: isolate 208687, 18 h
[5] = system: Escherichia coli; assay: Antibacterial activity against extended-spectrum beta-lactamase producing Escherichia coli isolate 208687 after 18 hrs in presence of BPL by CLSI broth microdilution method; details: isolate 208687, 18 h
Procedure, shortened: (§1)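 CLSI broth microdilution against clinical isolates (ESBL E. coli, KPC-2 MDR K. pneumoniae, IMP-4 MDR P. aeruginosa; five per species). Iron limitation: Mueller-Hinton broth supplemented with 16 mg/liter 2,2'-bipyridyl to complex iron and induce iron uptake systems. Read-out: MIC.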

[6] = system: Escherichia coli; assay: Antibacterial activity against Escherichia coli isolate 210737 after 18 hrs in presence of BPL by CLSI broth microdilution method; details: isolate 210737, 18 h; procedure, shortened: as §1
[7] = system: Escherichia coli; assay: Selectivity index, ratio of MIC for against Escherichia coli isolate 210737 to MIC for Escherichia coli isolate 210737 in presence of BPL
[8] = system: Escherichia coli; assay: Antibacterial activity against extended-spectrum beta-lactamase producing Escherichia coli isolate 212648 after 18 hrs in presence of BPL by CLSI broth microdilution method; details: isolate 212648, 18 h; procedure, shortened: as §1
[9] = system: Escherichia coli; assay: Selectivity index, ratio of MIC for against extended-spectrum beta-lactamase producing Escherichia coli isolate 212648 to MIC for extended-spectrum beta-lactamase producing Escherichia coli isolate 212648 in presence of BPL
[10] = system: Escherichia coli; assay: Antibacterial activity against extended-spectrum beta-lactamase producing Escherichia coli isolate 209285 after 18 hrs by CLSI broth microdilution method; details: isolate 209285, 18 h
[11] = system: Escherichia coli; assay: Antibacterial activity against extended-spectrum beta-lactamase producing Escherichia coli isolate 209285 after 18 hrs in presence of BPL by CLSI broth microdilution method; details: isolate 209285, 18 h; procedure, shortened: as §1
[12] = system: Escherichia coli; assay: Selectivity index, ratio of MIC for against extended-spectrum beta-lactamase producing Escherichia coli isolate 209285 to MIC for extended-spectrum beta-lactamase producing Escherichia coli isolate 209285 in presence of BPL
[13] = system: Escherichia coli; assay: Antibacterial activity against extended-spectrum beta-lactamase producing Escherichia coli isolate 106342 after 18 hrs by CLSI broth microdilution method; details: isolate 106342, 18 h
[14] = system: Escherichia coli; assay: Antibacterial activity against extended-spectrum beta-lactamase producing Escherichia coli isolate 106342 after 18 hrs in presence of BPL by CLSI broth microdilution method; details: isolate 106342, 18 h; procedure, shortened: as §1
[15] = system: Escherichia coli; assay: Selectivity index, ratio of MIC for against extended-spectrum beta-lactamase producing Escherichia coli isolate 106342 to MIC for extended-spectrum beta-lactamase producing Escherichia coli isolate 106342 in presence of BPL
[16] = system: Klebsiella pneumoniae; assay: Antibacterial activity against KPC-2 producing Klebsiella pneumoniae isolate 212423 after 18 hrs by CLSI broth microdilution method; details: isolate 212423, 18 h
[17] = system: Klebsiella pneumoniae; assay: Antibacterial activity against KPC-2 producing Klebsiella pneumoniae isolate 212423 after 18 hrs in presence of BPL by CLSI broth microdilution method; details: isolate 212423, 18 h; procedure, shortened: as §1
[18] = system: Klebsiella pneumoniae; assay: Selectivity index, ratio of MIC for against KPC-2 producing Klebsiella pneumoniae isolate 212423 to MIC for against KPC-2 producing Klebsiella pneumoniae isolate 212423 in presence of BPL
[19] = system: Klebsiella pneumoniae; assay: Antibacterial activity against KPC-2 producing Klebsiella pneumoniae isolate 209632 after 18 hrs by CLSI broth microdilution method; details: isolate 209632, 18 h
[20] = system: Klebsiella pneumoniae; assay: Antibacterial activity against KPC-2 producing Klebsiella pneumoniae isolate 209632 after 18 hrs in presence of BPL by CLSI broth microdilution method; details: isolate 209632, 18 h; procedure, shortened: as §1
[21] = system: Klebsiella pneumoniae; assay: Selectivity index, ratio of MIC for against KPC-2 producing Klebsiella pneumoniae isolate 209632 to MIC for against KPC-2 producing Klebsiella pneumoniae isolate 209632 in presence of BPL
[22] = system: Klebsiella pneumoniae; assay: Antibacterial activity against KPC-2 producing Klebsiella pneumoniae isolate 209735 after 18 hrs by CLSI broth microdilution method; details: isolate 209735, 18 h
[23] = system: Klebsiella pneumoniae; assay: Antibacterial activity against KPC-2 producing Klebsiella pneumoniae isolate 209735 after 18 hrs in presence of BPL by CLSI broth microdilution method; details: isolate 209735, 18 h; procedure, shortened: as §1
[24] = system: Klebsiella pneumoniae; assay: Selectivity index, ratio of MIC for against KPC-2 producing Klebsiella pneumoniae isolate 209735 to MIC for against KPC-2 producing Klebsiella pneumoniae isolate 209735 in presence of BPL
[25] = system: Klebsiella pneumoniae; assay: Antibacterial activity against KPC-2 producing Klebsiella pneumoniae isolate 212232 after 18 hrs by CLSI broth microdilution method; details: isolate 212232, 18 h
[26] = system: Klebsiella pneumoniae; assay: Antibacterial activity against KPC-2 producing Klebsiella pneumoniae isolate 212232 after 18 hrs in presence of BPL by CLSI broth microdilution method; details: isolate 212232, 18 h; procedure, shortened: as §1
[27] = system: Klebsiella pneumoniae; assay: Selectivity index, ratio of MIC for against KPC-2 producing Klebsiella pneumoniae isolate 212232 to MIC for against KPC-2 producing Klebsiella pneumoniae isolate 212232 in presence of BPL
[28] = system: Klebsiella pneumoniae; assay: Antibacterial activity against KPC-2 producing Klebsiella pneumoniae isolate 212229 after 18 hrs by CLSI broth microdilution method; details: isolate 212229, 18 h
[29] = system: Klebsiella pneumoniae; assay: Antibacterial activity against KPC-2 producing Klebsiella pneumoniae isolate 212229 after 18 hrs in presence of BPL by CLSI broth microdilution method; details: isolate 212229, 18 h; procedure, shortened: as §1
[30] = system: Klebsiella pneumoniae; assay: Selectivity index, ratio of MIC for against KPC-2 producing Klebsiella pneumoniae isolate 212229 to MIC for against KPC-2 producing Klebsiella pneumoniae isolate 212229 in presence of BPL
[31] = system: Pseudomonas aeruginosa; assay: Antibacterial activity against IMP-4 producing Pseudomonas aeruginosa isolate 212886 after 18 hrs by CLSI broth microdilution method; details: isolate 212886, 18 h
[32] = system: Pseudomonas aeruginosa; assay: Antibacterial activity against IMP-4 producing Pseudomonas aeruginosa isolate 212886 after 18 hrs in presence of BPL by CLSI broth microdilution method; details: isolate 212886, 18 h; procedure, shortened: as §1
[33] = system: Pseudomonas aeruginosa; assay: Selectivity index, ratio of MIC for against IMP-4 producing Pseudomonas aeruginosa isolate 212886 to MIC for against IMP-4 producing Pseudomonas aeruginosa isolate 212886 in presence of BPL
[34] = system: Pseudomonas aeruginosa; assay: Antibacterial activity against IMP-4 producing Pseudomonas aeruginosa isolate 209471 after 18 hrs by CLSI broth microdilution method; details: isolate 209471, 18 h
[35] = system: Pseudomonas aeruginosa; assay: Antibacterial activity against IMP-4 producing Pseudomonas aeruginosa isolate 209471 after 18 hrs in presence of BPL by CLSI broth microdilution method; details: isolate 209471, 18 h; procedure, shortened: as §1
[36] = system: Pseudomonas aeruginosa; assay: Selectivity index, ratio of MIC for against IMP-4 producing Pseudomonas aeruginosa isolate 209471 to MIC for against IMP-4 producing Pseudomonas aeruginosa isolate 209471 in presence of BPL
[37] = system: Pseudomonas aeruginosa; assay: Antibacterial activity against IMP-4 producing Pseudomonas aeruginosa isolate 208247 after 18 hrs by CLSI broth microdilution method; details: isolate 208247, 18 h
[38] = system: Pseudomonas aeruginosa; assay: Antibacterial activity against IMP-4 producing Pseudomonas aeruginosa isolate 208247 after 18 hrs in presence of BPL by CLSI broth microdilution method; details: isolate 208247, 18 h; procedure, shortened: as §1
[39] = system: Pseudomonas aeruginosa; assay: Selectivity index, ratio of MIC for against IMP-4 producing Pseudomonas aeruginosa isolate 208247 to MIC for against IMP-4 producing Pseudomonas aeruginosa isolate 208247 in presence of BPL
[40] = system: Pseudomonas aeruginosa; assay: Antibacterial activity against IMP-4 producing Pseudomonas aeruginosa isolate 209321 after 18 hrs by CLSI broth microdilution method; details: isolate 209321, 18 h
[41] = system: Pseudomonas aeruginosa; assay: Antibacterial activity against IMP-4 producing Pseudomonas aeruginosa isolate 209321 after 18 hrs in presence of BPL by CLSI broth microdilution method; details: isolate 209321, 18 h; procedure, shortened: as §1
[42] = system: Pseudomonas aeruginosa; assay: Selectivity index, ratio of MIC for against IMP-4 producing Pseudomonas aeruginosa isolate 209321 to MIC for against IMP-4 producing Pseudomonas aeruginosa isolate 209321 in presence of BPL
[43] = system: Pseudomonas aeruginosa; assay: Antibacterial activity against IMP-4 producing Pseudomonas aeruginosa isolate 207272 after 18 hrs by CLSI broth microdilution method; details: isolate 207272, 18 h
[44] = system: Pseudomonas aeruginosa; assay: Antibacterial activity against IMP-4 producing Pseudomonas aeruginosa isolate 207272 after 18 hrs in presence of BPL by CLSI broth microdilution method; details: isolate 207272, 18 h; procedure, shortened: as §1
[45] = system: Pseudomonas aeruginosa; assay: Selectivity index, ratio of MIC for against IMP-4 producing Pseudomonas aeruginosa isolate 207272 to MIC for against IMP-4 producing Pseudomonas aeruginosa isolate 207272 in presence of BPL

CC(C)C(O/N=C(\C(=O)N[C@@H]1C(=O)N(S(=O)(=O)O)[C@@H]1CSc1nnnn1C)c1csc(N)n1)c1cc(=O)c(O)cn1O (stereo not given in full)
MIC [1]: 0.5 mg/L (≈ 0.776 µM)
Selectivity Index [2]: 2
MIC [3]: 0.5 mg/L (≈ 0.776 µM)
MIC [4]: 0.125 mg/L (≈ 0.194 µM)
MIC [5]: 0.06 mg/L
MIC [6]: 0.25 mg/L
Selectivity Index [7]: 2
MIC [8]: 0.25 mg/L
Selectivity Index [9]: 2
MIC [10]: 1 mg/L (≈ 1.55 µM)
MIC [11]: 0.25 mg/L
Selectivity Index [12]: 4
MIC [13]: 1 mg/L (≈ 1.55 µM)
MIC [14]: 0.5 mg/L
Selectivity Index [15]: 2
MIC [16]: 2 mg/L (≈ 3.1 µM)
MIC [17]: 1 mg/L
Selectivity Index [18]: 2
MIC [19]: 1 mg/L (≈ 1.55 µM)
MIC [20]: 1 mg/L
Selectivity Index [21]: 1
MIC [22]: 2 mg/L (≈ 3.1 µM)
MIC [23]: 0.5 mg/L
Selectivity Index [24]: 4
MIC [25]: 2 mg/L (≈ 3.1 µM)
MIC [26]: 0.25 mg/L
Selectivity Index [27]: 8
MIC [28]: 1 mg/L (≈ 1.55 µM)
MIC [29]: 0.5 mg/L
Selectivity Index [30]: 2
MIC [31]: > 64 mg/L
MIC [32]: 32 mg/L
Selectivity Index [33]: >2
MIC [34]: 64 mg/L (≈ 99.3 µM)
MIC [35]: 64 mg/L
Selectivity Index [36]: 1
MIC [37]: 32 mg/L (≈ 49.6 µM)
MIC [38]: 16 mg/L
Selectivity Index [39]: 2
MIC [40]: 64 mg/L (≈ 99.3 µM)
MIC [41]: 32 mg/L
Selectivity Index [42]: 2
MIC [43]: 32 mg/L (≈ 49.6 µM)
MIC [44]: 16 mg/L
Selectivity Index [45]: 2

CC(C)C(O/N=C(\C(=O)NC1C(=O)N(S(=O)(=O)O)C12CCCC2)c1csc(N)n1)c1cc(=O)c(O)cn1O (stereo not given)
MIC [1]: 4 mg/L (≈ 7.01 µM)
Selectivity Index [2]: 2
MIC [3]: 0.5 mg/L (≈ 0.876 µM)
MIC [4]: 1 mg/L (≈ 1.75 µM)
MIC [5]: 0.5 mg/L
MIC [6]: 0.25 mg/L
Selectivity Index [7]: 2
MIC [8]: 1 mg/L
Selectivity Index [9]: 4
MIC [10]: 1 mg/L (≈ 1.75 µM)
MIC [11]: 0.5 mg/L
Selectivity Index [12]: 2
MIC [13]: 2 mg/L (≈ 3.51 µM)
MIC [14]: 0.5 mg/L
Selectivity Index [15]: 4
MIC [16]: 2 mg/L (≈ 3.51 µM)
MIC [17]: 1 mg/L
Selectivity Index [18]: 2
MIC [19]: 8 mg/L (≈ 14 µM)
MIC [20]: 1 mg/L
Selectivity Index [21]: 8
MIC [22]: 4 mg/L (≈ 7.01 µM)
MIC [23]: 1 mg/L
Selectivity Index [24]: 4
MIC [25]: 4 mg/L (≈ 7.01 µM)
MIC [26]: 1 mg/L
Selectivity Index [27]: 4
MIC [28]: 4 mg/L (≈ 7.01 µM)
MIC [29]: 1 mg/L
Selectivity Index [30]: 4
MIC [31]: 16 mg/L (≈ 28 µM)
MIC [32]: 16 mg/L
Selectivity Index [33]: 1
MIC [34]: 32 mg/L (≈ 56.1 µM)
MIC [35]: 16 mg/L
Selectivity Index [36]: 2
MIC [37]: 16 mg/L (≈ 28 µM)
MIC [38]: 8 mg/L
Selectivity Index [39]: 2
MIC [40]: 16 mg/L (≈ 28 µM)
MIC [41]: 16 mg/L
Selectivity Index [42]: 1
MIC [43]: 16 mg/L (≈ 28 µM)
MIC [44]: 16 mg/L
Selectivity Index [45]: 1
